The source of these data is ChEMBL document CHEMBL3272347, “Adamantanamine derivatives. Antimicrobial activities of certain Mannich bases” (1976).

Type in all cases: functional
For one assay, the system named is Pseudomonas aeruginosa. The assay is described as follows: Antimicrobial activity against Pseudomonas aeruginosa OU 10048 assessed as zone of inhibition after 24 hrs at 4 mg/0.1 ml by agar diffusion method. Summed up:
(§1)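 Bacteria were tested on seeded agar plates with 12.7-mm disks, each loaded with 0.1 ml of compound in Me2SO (stock used directly or Me2SO-diluted). Disks were held 30 min on a wire screen before placement, four per plate. Incubation was 37°, 24 hr. Inhibition zones were measured by caliper to the nearest 0.1 mm. Replicates were 2–4 per dilution over at least two separate days, averaged.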

Another assay relates to Mycolicibacterium phlei. The assay is described as follows: Antimicrobial activity against Mycobacterium phlei ATCC 356 assessed as zone of inhibition after 48 hrs at 0.5 mg/0.1 ml by agar diffusion method. Summed up:
(§2)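 Mycobacterium disk diffusion on MDTM agar. Each disk (12.7 mm) got 0.1 ml of Me2SO solution, was air-stood 30 min, then was placed four per seeded plate. Plates were incubated at 37° for 48 hr. Zone diameter was measured by caliper to 0.1 mm. Results averaged 2–4 replicate disks and ≥2 independent-day experiments.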
For orientation: In agar diffusion tests the substance spreads into inoculated agar from a disc or well.

The test system of assay [1] is Escherichia coli. Briefly: Antimicrobial activity against Escherichia coli ATCC 10586 assessed as zone of inhibition after 24 hrs at 2 mg/0.1 ml by agar diffusion method. Put shortly: as §1
The test system of a further assay is Aspergillus niger. Briefly: Antimicrobial activity against Aspergillus niger OU S-23 assessed as zone of inhibition after 48 hrs at 4 mg/0.1 ml by agar diffusion method. Put shortly: (§3)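 Disk agar diffusion on SDA. Compound in Me2SO stock, used neat or diluted in Me2SO, was loaded at 0.1 ml per 12.7-mm disk. Disks stood 30 min on mesh, then went four per seeded plate. Plates ran at 37° for 48 hr (A. niger) or 24 hr (C. albicans). Zones were read by caliper to 0.1 mm. There were 2–4 replicate disks per dilution and ≥2 experiments on separate days with same-day stocks; results were averaged.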

In assay [2] the test system is Escherichia coli. Briefly: Antimicrobial activity against Escherichia coli ATCC 11303 assessed as zone of inhibition after 24 hrs at 2 mg/0.1 ml by agar diffusion method. Summed up: as §1
Assay [3] deals with Escherichia coli. The assay is described as follows: Antimicrobial activity against Escherichia coli ATCC 8739 assessed as zone of inhibition after 24 hrs at 2 mg/0.1 ml by agar diffusion method. Put shortly:
as §1

The test system of assay [4] is Staphylococcus aureus. The assay is described as follows: Antimicrobial activity against Staphylococcus aureus ATCC 10001 assessed as zone of inhibition after 24 hrs at 2 mg/0.1 ml by agar diffusion method. Summed up:
as §1

A further assay relates to Candida albicans. The assay is described as follows: Antimicrobial activity against Candida albicans CDC MI-023 assessed as zone of inhibition after 24 hrs at 4 mg/0.1 ml by agar diffusion method. Summed up:
as §3

For assay [5], the system named is Staphylococcus aureus. The assay is described as follows: Antimicrobial activity against Staphylococcus aureus ATCC 10014 assessed as zone of inhibition after 24 hrs at 2 mg/0.1 ml by agar diffusion method. Put shortly: as §1
Assay [6] relates to Mycolicibacterium smegmatis. The assay is described as follows: Antimicrobial activity against Mycobacterium smegmatis OU 10049 assessed as zone of inhibition after 48 hrs at 0.5 mg/0.1 ml by agar diffusion method. Summed up: as §2

Molecules are shown by their SMILES.

Consider `CC(CNC12CC3CC(CC(C3)C1)C2)C(=O)c1ccccc1.Cl` (stereo not given), for which the “inhibition zone (IZ)” value in the assay with Pseudomonas aeruginosa worked out at 15 mm; in the assay on Mycolicibacterium phlei, 17.3 mm; in the assay with Escherichia coli [1] it was 16.4 mm; in the assay on Aspergillus niger it was 15 mm; in the assay with Escherichia coli [2], 17.2 mm; in the assay with Escherichia coli [3], 16.1 mm. Also, the “inhibition zone (IZ)” value with Staphylococcus aureus [4] is recorded as 16.2 mm; in the assay with Candida albicans it was less than 15 mm; in the assay with Staphylococcus aureus [5], 16.3 mm; in assay [6], 17 mm.
